Published values collected from several papers.
Compare with care: the assays were run in different laboratories.
Target: Angiopoietin-1 receptor (TEK, Homo sapiens, UniProt Q02763)

Nc1ncc2c(n1)-c1c([nH]c3ccc(C#CC4CC4)cc13)CCCC2 — remaining binding (binding; competition with immobilised ligand; 1 µM): 100%
CC1CCCN1c1nccc(-c2cnn3ncccc23)n1 (stereo not shown) — remaining binding (binding; 1 µM): 98%
O=C(c1ccc(Nc2ncc(Cl)c(-c3cc4ccccc4s3)n2)cc1)N1CCC(N2CCCC2)CC1 — remaining binding (binding; competition with immobilised ligand; 1 µM): 19%
CC(=O)C1=C(C)N(c2cccc(C(F)(F)F)c2)C(=O)N[C@@H]1c1ccc(C#N)nc1 — remaining binding (cell-free assay; competition with immobilised ligand; 1 µM): 100%
C[C@@H]1CCN(c2nccc(-c3cnn4ncccc34)n2)C1 — remaining binding (binding; 1 µM): 77%
O=C(c1ccc(Nc2nccc(-c3cc4ccccc4s3)n2)cc1)N1CCC(N2CCCC2)CC1 — remaining binding (binding; competition with immobilised ligand; 1 µM): 31%
COc1ncc2cc3ccccc3nc2c1C#N — remaining binding (cell-free assay; competition with immobilised ligand; 5 µM): 88%
N[C@H]1CCN(c2nccc(-c3cnn4ncccc34)n2)C1 — remaining binding (binding; 1 µM): 84%
CNC(=O)c1ccc(Nc2ncc(C(F)(F)F)c(NCc3nccnc3N(C)S(C)(=O)=O)n2)cc1 — remaining binding (cell-free assay; competition with immobilised ligand; 0.1 µM): 69%
C=CC(=O)N1CCC(C(=O)NCC(=O)N2CCN(c3nc(-c4cnc(N)nc4C(F)F)nc(N4CCOCC4)n3)CC2)CC1 — remaining binding (binding; competition with immobilised ligand; 1 µM): 97%
COc1cnc(Nc2cccc(S(N)(=O)=O)c2)nc1N1CCN(c2ccccc2)CC1 — remaining binding (binding; competition with immobilised ligand; 1 µM): 100%
O=C(NCC1CCOCC1)c1n[nH]cc1NC(=O)c1c(F)cccc1F — remaining binding (binding; competition with immobilised ligand; 1 µM): 100%
C[C@@H](c1cccc(C#N)c1)n1cc(Cl)cc(C(N)=O)c1=N — remaining binding (cell-free assay; competition with immobilised ligand; 1 µM): 90%
CNC(=O)[C@@H]1CC[C@@H](n2c(-c3ccc4cnccc4c3)nc3ccc(C(=O)NCc4cccc(C(N)=O)c4)cc32)C1 — remaining binding (binding; competition with immobilised ligand; 1 µM): 100%
C[C@@H]1CN(c2ccc3ncc(-c4ccc5[nH]nc(C6CC6)c5c4)n3n2)C[C@H](C)O1 — remaining binding (binding; competition with immobilised ligand; 0.5 µM): 100%
CN(C)c1ncc(F)c(-c2cnn3ncccc23)n1 — remaining binding (binding; 1 µM): 100%
Cc1cnc(Nc2ccc(C(=O)N3CCC(N4CCCC4)CC3)cc2)nc1-c1cc2ccccc2s1 — remaining binding (binding; competition with immobilised ligand; 1 µM): 11%
CCS(=O)(=O)c1cc2cc(C[C@@](O)(CC(C)(C)c3ccc(F)cc3C(N)=O)C(F)(F)F)[nH]c2cn1 — remaining binding (cell-free assay; competition with immobilised ligand; 1 µM): 94%
CN(c1nccc(-c2cnn3ncccc23)n1)C1CC1 — remaining binding (binding; 1 µM): 100%
C[C@@H]1CN(c2cc(-c3n[nH]c4ccc(OC5(C)CC5)cc34)ncn2)C[C@H](C)O1 — remaining binding (cell-free assay; competition with immobilised ligand; 0.1 µM): 100%
CN(CCCC(F)(F)F)c1nccc(-c2cnn3ncccc23)n1 — remaining binding (binding; 1 µM): 100%
O=C(NCCCC1CCCCC1)c1ccc(CNC(=O)c2cnn(-c3ccccc3)c2C(F)(F)F)cc1 — remaining binding (cell-free assay; competition with immobilised ligand; 0.1 µM): 100%
FC(F)(F)Oc1cccc(-c2cnc3ccc(-c4ccncc4)nn23)c1 — remaining binding (cell-free assay; competition with immobilised ligand; 5 µM): 76%
CCCOc1ccc([C@@H]2[C@@H](C(=O)O)[C@H](c3ccc4c(c3)OCO4)CN2CC(=O)Nc2c(CC)cccc2CC)cc1 — remaining binding (cell-free assay; competition with immobilised ligand; 1 µM): 86%
COc1ccnn2ncc(-c3ccnc(N(C)C)n3)c12 — remaining binding (binding; 1 µM): 100%
